Screening data (PubChem BioAssay)
Sampled rows, rich in hits. Any-hit rate of the full collection: about 4%.
TAAR1 antagonist: antagonists of human TAAR1. Q96RJ0. CHO RD-HGA16 TAAR1, Fluo-8 calcium fluorescence, antagonist. inhibition, % at 3 µM. actives 1.5% (n = 360,000);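 active = inhibition above a per-plate cutoff, the mean inhibition of test compounds on that plate plus 3 SD, cut at about 49% in these data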
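System: RD-HGA16 CHO cells with stable hTAAR1 and Gα16 | Probe or stimulus: EC80 β-phenethylamine stimulus | Dosing: 3 µM, single point | Times: Dye loading 75 min at 37 °C, then 30 min room temperature | Measured by: Fluo-8 calcium-sensitive fluorescence | Read-out basis: % inhibition of agonist calcium response | Replicates: n of 1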
DAGLB inh: blocks human DAGLB lipase activity; AID 504411; Q8NCG7; HEK293T DAGLB membrane lysate, EnzChek fluorogenic substrate; actives 0.059% (n = 340,000); inhibition, % at 5.17 µM; in the data active = inhibition above about 34%
GPR7 antag: blocks human GPR7 receptor signaling; P48145; GPR7-expressing cells, fluorescence antagonist assay; inhibition, % at 4.4 µM; actives 1.1% (n = 290,000); AID 1861; in the data active = inhibition above about 16%, passing the limit was not always enough;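 note: cells stimulated with the agonist NPW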
Target sequence (P48145 whole entry, looked up): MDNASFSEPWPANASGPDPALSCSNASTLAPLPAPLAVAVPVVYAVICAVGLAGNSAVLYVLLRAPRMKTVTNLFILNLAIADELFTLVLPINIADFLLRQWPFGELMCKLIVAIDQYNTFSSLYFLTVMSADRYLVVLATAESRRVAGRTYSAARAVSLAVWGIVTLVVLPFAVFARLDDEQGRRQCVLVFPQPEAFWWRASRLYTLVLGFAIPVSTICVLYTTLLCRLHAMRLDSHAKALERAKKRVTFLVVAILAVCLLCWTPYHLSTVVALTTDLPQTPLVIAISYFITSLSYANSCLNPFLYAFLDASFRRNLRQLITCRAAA
TAAR1 ag: agonists of human TAAR1. Q96RJ0. CHO RD-HGA16 TAAR1, Fluo-8 calcium fluorescence; vehicle wells 0%, saturating PEA agonist 100%. activation, % at 3 µM. actives 0.99% (n = 360,000);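 active = activation above the mean activation of all test compounds in the run plus 3 SD, cut at about 38% in these data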
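System: CHO-derived RD-HGA16 cells with stable Gα16 and human TAAR1. Times: 17-24 h plating, Fluo-8 75 min 37 °C, 30 min RT. Measured by: calcium-sensitive Fluo-8 signal, excitation 470-495, emission 515-575 nm. Read-out basis: % activation relative to PEA EC100 response. Control set: DMSO and PEA EC100. Repeats: no replicates (n 1).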
MPTP block: blocks calcium-induced mitochondrial swelling; isolated mouse mitochondria, Ca2+ swelling absorbance, 30 min; inhibition, % at 10 µM; actives 1.4% (n = 360,000); AID 602449;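 active = inhibition of 50% or more, scaled per plate between neutral and stimulator controls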
Hits are given with their value; – = inactive; · = no result shown.

SMILES	TAAR1 antagonist	DAGLB inh	GPR7 antag	TAAR1 ag	MPTP block
Cc1nn(-c2cccc(Cl)c2)nc1C(=O)Nc1cccc(C(=O)NC2CC2)c1	–	–	·	–	–
COC(=O)[C@@H](Cc1ccc(O)cc1)NC(=O)[C@H]1O[C@@H](n2cnc3c(=O)[nH]c(N)nc32)[C@H](O)[C@@H]1O	–	·	·	–	·
Cc1ccccc1OCC(O)CN (centres undefined)	–	–	–	38	–
O=C(O)C1=CC[C@@H](c2ccc(Cl)cc2)N(S(=O)(=O)c2ccc(Cl)cc2)[C@H]1c1cccc(Cl)c1	63.9	–	·	–	–
CCCCCCCCCCCCCCCC[n+]1ccc(/C=N/O)cc1	78	–	–	–	–
CCOC(=O)N1CCC(N(CCCOC)C(=O)Nc2ccc(CC)cc2)CC1	–	–	–	–	–
COc1ccc(C(=O)C[C@@H]2OC3CCCCC3N2S(=O)(=O)c2ccc(C)cc2)cc1OC (some centres undefined)	–	·	·	–	–
CC(=O)c1cccc(OCC(=O)N(C)CC(=O)NCc2ccco2)c1	–	–	·	–	–
Brc1ccc(CSc2nnc(-c3ccccn3)n2Cc2ccco2)cc1	–	–	18	–	–
COc1ccc(C(=O)N2CCN(c3ccc(C)c(C)c3)CC2)cc1OC	–	–	20	–	–
O=c1cc(O)c(-c2ccc(Cl)cc2)c(Cl)[nH]1	–	–	–	–	–
CSC1=C(C#N)C(c2ccccc2Cl)C(C(=O)c2cccs2)C(O)(C(F)(F)F)N1 (centres undefined)	50.9	–	–	–	–
CN(C)S(=O)(=O)c1ccc(NC(=O)c2ccc(Br)o2)cc1	·	–	–	·	–
CCc1c(-c2ccc(Cl)cc2)ncn1CCc1ccccc1OC	–	·	·	–	·
O=C(COc1ccc(Cl)cc1Cl)Nc1cccc(-c2ccc(N3CCOCC3)nn2)c1	–	–	·	–	–
OC1CCC(Nc2ccn3nc(-c4cccc(OCc5ccccc5)c4)cc3n2)CC1 (centres undefined)	52.8	·	·	–	–
CCc1sc(-c2c(C#N)c(N)nc3c2CCCCCC3)cc1[N+](=O)[O-]	–	–	–	52.5	–
CCOC(=O)[C@]12CCC=C1N(Cc1cccc3ccccc13)C(=O)[C@H](CC(=O)NCc1cccc3ccccc13)C2	–	·	·	–	–
Cc1nn(-c2ccccc2)c(N2CCCC2)c1/C=N/NC(=O)c1cc(-c2cccnc2)nc2ccccc12	51.0	–	–	–	–
Cc1cccc(N=C2NC(=O)/C(=C/C=C/c3ccco3)S2)c1	–	–	–	–	–
Cc1ccc(S(=O)(=O)N2CCOCC2)cc1C(=O)NC(=S)N1CC(C)CC(C)C1 (centres undefined)	–	–	–	38.8	–
S=C1NCN(CCc2ccccc2)CN1Cc1ccccc1	–	–	–	–	–
O=C(N/N=C/c1cccnc1)c1cccc(NC(=O)c2cccc(Br)c2)c1	51.4	–	–	–	–
[O-][n+]1cc(Cl)cc(Cl)c1	–	·	·	–	–
Cc1[nH]nc2c1C(c1ccccc1)N(Cc1ccccc1)C2=O (centres undefined)	–	·	·	–	·
SMILES	TAAR1 antagonist	DAGLB inh	GPR7 antag	TAAR1 ag	MPTP block
COC(=O)C1=CN(c2ccc(OC)cc2)C(N)=C(C#N)C1c1ccc(OC)cc1 (centres undefined)	–	·	·	–	–
Cc1c(CCOC(=O)c2cc([N+](=O)[O-])cc([N+](=O)[O-])c2)sc[n+]1CC(=O)c1ccccc1	–	–	–	–	–
Cc1ccc2nc(CN(C)C(=O)[C@@H](Cc3ccccc3)NC(=O)[C@H]3O[C@@H](n4cnc(C(N)=O)n4)[C@H](O)[C@@H]3O)[nH]c2c1	–	·	·	–	·
COc1cccc(NC(=O)Cc2csc(NC(=O)Nc3ccccc3OC)n2)c1	56.0	–	·	–	–
CCOc1ncccc1C(=O)Oc1ccc2c(c1)OCO2	–	–	–	–	–
Cc1cc(NC(=O)NC(=O)c2ccccc2NC(=O)C(C)N)ccc1Oc1ncc(Br)cn1 (centres undefined)	–	–	·	43.5	–
Cc1cccc(OCC(=O)Nc2ccc(N3CCN(C(=O)c4ccco4)CC3)cc2)c1	56.2	–	–	–	–
CCOC(=O)Cc1csc(NC(=O)CSc2ncnc3c2cnn3-c2ccccc2Cl)n1	62.1	–	–	–	–
COC(=O)[C@]12CCCCC=C1N(Cc1ccco1)C(=O)[C@H](CC(=O)NCC13CC4CC(CC(C4)C1)C3)C2	–	·	·	–	–
CCOc1cc(N2CCOCC2)c(OCC)cc1NC(=O)c1ccccc1N1CCCC1=O	–	–	·	–	–
